Assay results taken from ChEMBL document CHEMBL1932952, “Synthesis and biochemical analysis of 2,2,3,3,4,4,5,5,6,6,7,7-dodecafluoro-N-hydroxy-octanediamides as inhibitors of human histone deacetylases” (Bioorg Med Chem, 2012).

Legend:
[1] = target: T1, Histone deacetylase-like amidohydrolase (Alcaligenes sp. (strain DSM 11172) (Bordetella sp. (strain FB188)), UniProt Q70I53); assay: Inhibition of Bordetella FB188 HDAH using Boc-L-Lys(acetyl)-MCA as substrate by fluorogenic enzymatic assay
T1 sequence (Q70I53 whole entry): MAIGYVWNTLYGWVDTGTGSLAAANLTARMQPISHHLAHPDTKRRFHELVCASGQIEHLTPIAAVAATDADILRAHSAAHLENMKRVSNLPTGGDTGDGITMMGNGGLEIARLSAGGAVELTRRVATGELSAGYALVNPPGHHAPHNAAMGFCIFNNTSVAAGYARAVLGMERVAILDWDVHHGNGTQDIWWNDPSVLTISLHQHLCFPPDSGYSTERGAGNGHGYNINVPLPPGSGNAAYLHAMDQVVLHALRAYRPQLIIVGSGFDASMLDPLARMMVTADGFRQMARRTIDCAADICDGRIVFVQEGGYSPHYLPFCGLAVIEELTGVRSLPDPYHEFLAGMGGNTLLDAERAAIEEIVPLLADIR

Histone deacetylase 1 = Histone deacetylase 1 (Homo sapiens, UniProt Q13547); assay: Inhibition of recombinant human HDAC1 using Boc-L-Lys(acetyl)-MCA as substrate by fluorogenic enzymatic assay
[2] = target: T2, Protein deacetylase HDAC6 (Homo sapiens, UniProt Q9UBN7); assay: Inhibition of recombinant human HDAC6 using Boc-L-Lys(acetyl)-MCA as substrate by fluorogenic enzymatic assay
T2 sequence (Q9UBN7 whole entry): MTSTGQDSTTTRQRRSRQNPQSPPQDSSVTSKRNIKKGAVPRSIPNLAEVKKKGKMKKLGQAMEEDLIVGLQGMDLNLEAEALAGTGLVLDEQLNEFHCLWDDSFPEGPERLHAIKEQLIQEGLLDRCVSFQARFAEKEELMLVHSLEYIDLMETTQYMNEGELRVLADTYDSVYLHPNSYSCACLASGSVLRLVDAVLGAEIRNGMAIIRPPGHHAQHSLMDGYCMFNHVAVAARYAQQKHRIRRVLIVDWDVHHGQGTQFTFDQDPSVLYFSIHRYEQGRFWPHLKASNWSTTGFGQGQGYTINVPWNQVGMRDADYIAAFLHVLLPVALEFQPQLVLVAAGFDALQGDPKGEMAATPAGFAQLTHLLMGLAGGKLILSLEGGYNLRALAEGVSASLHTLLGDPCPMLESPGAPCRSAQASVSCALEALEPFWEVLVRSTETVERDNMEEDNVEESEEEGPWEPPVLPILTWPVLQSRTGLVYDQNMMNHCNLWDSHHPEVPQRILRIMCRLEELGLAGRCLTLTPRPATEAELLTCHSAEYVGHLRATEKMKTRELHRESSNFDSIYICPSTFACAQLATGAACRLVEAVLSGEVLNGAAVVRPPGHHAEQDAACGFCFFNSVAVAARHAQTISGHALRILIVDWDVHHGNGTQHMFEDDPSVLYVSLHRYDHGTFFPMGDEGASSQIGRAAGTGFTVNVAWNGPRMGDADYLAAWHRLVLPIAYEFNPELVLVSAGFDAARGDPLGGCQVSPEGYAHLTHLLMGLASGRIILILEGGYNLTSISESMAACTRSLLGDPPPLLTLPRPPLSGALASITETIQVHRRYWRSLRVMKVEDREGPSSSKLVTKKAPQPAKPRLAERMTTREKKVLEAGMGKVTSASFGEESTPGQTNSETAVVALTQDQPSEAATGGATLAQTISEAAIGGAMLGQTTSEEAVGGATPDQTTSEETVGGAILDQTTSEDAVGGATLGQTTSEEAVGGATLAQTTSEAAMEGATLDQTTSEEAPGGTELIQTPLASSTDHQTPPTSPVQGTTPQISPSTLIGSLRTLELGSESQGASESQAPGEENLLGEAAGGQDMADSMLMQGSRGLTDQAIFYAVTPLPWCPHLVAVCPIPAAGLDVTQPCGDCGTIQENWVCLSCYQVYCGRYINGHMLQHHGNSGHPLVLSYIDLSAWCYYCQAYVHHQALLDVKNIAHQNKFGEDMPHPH

Histone deacetylase 7 = target: T3, Histone deacetylase 7 (Homo sapiens, UniProt Q8WUI4); assay: Inhibition of recombinant human HDAC7 using Boc-L-Lys(trifluoroacetyl)-MCA as substrate by fluorogenic enzymatic assay
T3 sequence (Q8WUI4 whole entry): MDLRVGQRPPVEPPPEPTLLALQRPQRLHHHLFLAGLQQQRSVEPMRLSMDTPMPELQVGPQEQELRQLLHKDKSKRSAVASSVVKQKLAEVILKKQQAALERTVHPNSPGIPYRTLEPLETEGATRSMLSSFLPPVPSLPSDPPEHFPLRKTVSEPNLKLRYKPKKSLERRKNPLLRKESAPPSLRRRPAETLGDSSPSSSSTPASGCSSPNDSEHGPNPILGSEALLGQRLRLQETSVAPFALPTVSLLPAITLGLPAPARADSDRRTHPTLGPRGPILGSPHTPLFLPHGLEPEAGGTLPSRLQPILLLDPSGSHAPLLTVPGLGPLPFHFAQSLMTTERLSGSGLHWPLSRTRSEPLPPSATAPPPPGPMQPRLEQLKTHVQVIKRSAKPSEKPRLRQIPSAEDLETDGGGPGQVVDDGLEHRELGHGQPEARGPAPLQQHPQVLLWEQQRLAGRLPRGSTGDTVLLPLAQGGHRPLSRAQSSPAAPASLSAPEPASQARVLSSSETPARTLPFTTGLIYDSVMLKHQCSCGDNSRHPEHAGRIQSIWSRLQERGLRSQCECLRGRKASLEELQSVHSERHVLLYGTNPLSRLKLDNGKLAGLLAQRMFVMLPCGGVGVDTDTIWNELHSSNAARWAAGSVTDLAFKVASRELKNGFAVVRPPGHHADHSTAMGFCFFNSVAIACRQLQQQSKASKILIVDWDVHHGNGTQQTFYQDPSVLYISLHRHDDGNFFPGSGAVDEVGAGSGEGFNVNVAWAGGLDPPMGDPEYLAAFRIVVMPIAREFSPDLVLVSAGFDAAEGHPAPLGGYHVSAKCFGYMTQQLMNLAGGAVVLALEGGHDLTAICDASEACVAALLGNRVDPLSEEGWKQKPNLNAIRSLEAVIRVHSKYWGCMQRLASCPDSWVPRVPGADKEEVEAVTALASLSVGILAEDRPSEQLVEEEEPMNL

Histone deacetylase 8 = target: T4, Histone deacetylase 8 (Homo sapiens, UniProt Q9BY41); assay: Inhibition of recombinant human HDAC8 using Boc-L-Lys(trifluoroacetyl)-MCA as substrate by fluorogenic enzymatic assay
T4 sequence (Q9BY41 whole entry): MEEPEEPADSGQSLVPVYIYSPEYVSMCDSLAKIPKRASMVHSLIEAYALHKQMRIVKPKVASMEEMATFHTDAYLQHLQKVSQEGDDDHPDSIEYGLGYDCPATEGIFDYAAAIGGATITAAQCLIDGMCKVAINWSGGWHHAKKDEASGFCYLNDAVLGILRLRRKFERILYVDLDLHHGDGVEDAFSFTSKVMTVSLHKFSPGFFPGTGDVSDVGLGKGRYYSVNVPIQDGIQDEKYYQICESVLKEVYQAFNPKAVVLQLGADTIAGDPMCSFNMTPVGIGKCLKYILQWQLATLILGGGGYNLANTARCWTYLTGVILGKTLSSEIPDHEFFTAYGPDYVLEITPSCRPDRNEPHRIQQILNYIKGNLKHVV

Histone deacetylase [3] = assay: Inhibition of HDAC in human K562 cells using Boc-L-Lys(acetyl)-MCA as substrate by fluorogenic cellular assay; type: cell-based
Outline: (§1)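 K562 cells were grown in RPMI with 10% FCS, L-glutamine and gentamycin, then pelleted. Lysis in 50 mM Tris–HCl pH 8.5, 1 M NaCl, 1 mM MgCl₂, Triton X-100 (up to 5× pellet volume), 2 h at 37 °C. The diluted lysate replaces recombinant enzyme in the two-step fluorogenic trypsin-coupled assay with substrate at 20 µM final. Read-out is AMC fluorescence (ex 390, em 460 nm), giving IC50.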

Histone deacetylase [4] = assay: Inhibition of HDAC in human K562 cells using Boc-L-Lys(trifluoroacetyl)-MCA as substrate by fluorogenic cellular assay; type: cell-based; outline: as §1

Histone deacetylase 1, sequence (Q13547 whole entry): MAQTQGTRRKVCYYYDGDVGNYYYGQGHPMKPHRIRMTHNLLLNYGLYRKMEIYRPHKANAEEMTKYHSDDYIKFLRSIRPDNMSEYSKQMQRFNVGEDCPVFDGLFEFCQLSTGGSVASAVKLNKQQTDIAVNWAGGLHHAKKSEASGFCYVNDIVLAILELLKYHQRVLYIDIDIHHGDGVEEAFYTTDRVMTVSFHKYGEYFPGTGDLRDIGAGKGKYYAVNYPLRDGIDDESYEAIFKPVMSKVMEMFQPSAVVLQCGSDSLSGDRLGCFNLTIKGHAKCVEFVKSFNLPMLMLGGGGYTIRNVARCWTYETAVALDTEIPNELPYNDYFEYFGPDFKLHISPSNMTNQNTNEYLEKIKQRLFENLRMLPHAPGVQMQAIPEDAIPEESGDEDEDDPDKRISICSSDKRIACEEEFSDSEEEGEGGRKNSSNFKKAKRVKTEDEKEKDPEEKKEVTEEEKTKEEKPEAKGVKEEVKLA

Structure (SMILES)	Kd [1] [µM]	Kd (Histone deacetylase 1) [µM]	Kd [2] [µM]	Kd (Histone deacetylase 7) [µM]	Kd (Histone deacetylase 8) [µM]	IC50 (Histone deacetylase [3]) [µM]	IC50 (Histone deacetylase [4]) [µM]
Cc1ccc(NC(=O)C(F)(F)C(F)(F)C(F)(F)C(F)(F)C(F)(F)C(F)(F)C(=O)NO)cc1	0.27	14	> 100	52	34		
O=C(Nc1ccccc1)C(F)(F)C(F)(F)C(F)(F)C(F)(F)C(F)(F)C(F)(F)C(=O)Nc1ccccc1	27	> 100	> 100	> 100	> 100		
O=C(NO)C(F)(F)C(F)(F)C(F)(F)C(F)(F)C(F)(F)C(F)(F)C(=O)Nc1ccc2cc3ccccc3cc2c1	9.1	65	11	38	60		
O=C(NO)C(F)(F)C(F)(F)C(F)(F)C(F)(F)C(F)(F)C(F)(F)C(=O)Nc1cc2ccccc2c2ccccc12	0.29	18	10	11	5.3		
O=C(NO)C(F)(F)C(F)(F)C(F)(F)C(F)(F)C(F)(F)C(F)(F)C(=O)Nc1ccc(-c2cnnn2-c2ccccc2)cc1	4.5	66	47	12	> 100		
O=C(NO)C(F)(F)C(F)(F)C(F)(F)C(F)(F)C(F)(F)C(F)(F)C(=O)Nc1ccc(-c2cn(-c3ccccc3)nn2)cc1	7	> 100	8.2	30	> 100		
O=C(NO)C(F)(F)C(F)(F)C(F)(F)C(F)(F)C(F)(F)C(F)(F)C(=O)Nc1ccc2ccc3cccc4ccc1c2c34	0.6	22	17	75	47		
N#Cc1ccc(NC(=O)C(F)(F)C(F)(F)C(F)(F)C(F)(F)C(F)(F)C(F)(F)C(=O)NO)cc1	0.23	18	71	32	35		
O=C(NO)C(F)(F)C(F)(F)C(F)(F)C(F)(F)C(F)(F)C(F)(F)C(=O)Nc1ccccc1-c1ccccc1	0.86	49	9.2	14	5.3	> 50	> 50
O=C(NO)C(F)(F)C(F)(F)C(F)(F)C(F)(F)C(F)(F)C(F)(F)C(=O)Nc1cccc2cc3ccccc3cc12	0.74	14	5.9	13	1.4	> 50	> 50
O=C(NO)C(F)(F)C(F)(F)C(F)(F)C(F)(F)C(F)(F)C(F)(F)C(=O)Nc1ccc2ccccc2c1	0.16	12	6.8	11	49	> 50	45
CCc1cccc(NC(=O)C(F)(F)C(F)(F)C(F)(F)C(F)(F)C(F)(F)C(F)(F)C(=O)NO)c1	0.19	16	1.3	3	13	> 50	42
O=C(NO)C(F)(F)C(F)(F)C(F)(F)C(F)(F)C(F)(F)C(F)(F)C(=O)Nc1ccc(I)cc1	0.39	14	4.2	4.1	36	> 50	> 50
O=C(NO)C(F)(F)C(F)(F)C(F)(F)C(F)(F)C(F)(F)C(F)(F)C(=O)Nc1ccc(-c2ccccc2)cc1	8.8	31	49	14	57		
O=C(NO)C(F)(F)C(F)(F)C(F)(F)C(F)(F)C(F)(F)C(F)(F)C(=O)Nc1cccc(-c2ccccc2)c1	0.45	30	15	14	60		
Cc1ccc(NC(=O)C(F)(F)C(F)(F)C(F)(F)C(F)(F)C(F)(F)C(F)(F)C(=O)NO)cc1C	0.26	24	24	3.3	14	> 50	> 50
O=C(NO)C(F)(F)C(F)(F)C(F)(F)C(F)(F)C(F)(F)C(F)(F)C(=O)Nc1ccc(Cl)cc1	0.21	12	23	19	35		
O=C(NO)C(F)(F)C(F)(F)C(F)(F)C(F)(F)C(F)(F)C(F)(F)C(=O)Nc1cccc2ccccc12	0.37	29	32	20	19		
CC(=O)Nc1ccc(NC(=O)C(F)(F)C(F)(F)C(F)(F)C(F)(F)C(F)(F)C(F)(F)C(=O)NO)cc1	1.3	18	9.2	13	36	> 50	> 50
